The text below walks through data of ChEMBL document CHEMBL4002589, “Tri- and Tetrasubstituted Pyridinylimidazoles as Covalent Inhibitors of c-Jun N-Terminal Kinase 3” (J Med Chem, 2017).

SMILES strings stand for the structures. Active and inactive are the calls of the source. The calls are words filed in the database; no cut-off is given here.

Data set [1] addresses Mitogen-activated protein kinase 10 (Homo sapiens, UniProt P53779). Description: Inhibition of recombinant 6x-His-tagged JNK3 (39 to 402 residues) (unknown origin) expressed in Escherichia coli BL21(DE3) assessed as reduction in ATF2 phosphorylation measured after 50 mins by ELISA.
Data set [2] concerns the target Mitogen-activated protein kinase 14 (Homo sapiens, UniProt Q16539). Briefly: Inhibition of GST-His tagged human p38alpha expressed in Escherichia coli assessed as reduction in ATF2 phosphorylation measured after 60 mins by ELISA. The method in brief: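 ELISA kinase assays run in parallel for JNK3 and p38α, with 60 min incubation. IC50 values are the mean of three experiments.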

Data set [3] addresses Casein kinase I isoform gamma-2 (Homo sapiens) (UniProt P78368). Briefly: Inhibition of CK1 gamma2 (unknown origin) assessed as residual activity at 1 uM relative to control. The method in brief: (§1)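 Each inhibitor is tested at a single concentration, 1 µM or 0.5 µM depending on the compound. Results are reported as residual kinase activity.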
Data set [4] deals with Casein kinase I isoform gamma-3 (Homo sapiens) (UniProt Q9Y6M4). Description: Inhibition of CK1 gamma3 (unknown origin) assessed as residual activity at 1 uM relative to control. An outline of the steps: as §1
Chain of Casein kinase I isoform gamma-3 (Homo sapiens) (Q9Y6M4 whole entry, looked up, canonical isoform): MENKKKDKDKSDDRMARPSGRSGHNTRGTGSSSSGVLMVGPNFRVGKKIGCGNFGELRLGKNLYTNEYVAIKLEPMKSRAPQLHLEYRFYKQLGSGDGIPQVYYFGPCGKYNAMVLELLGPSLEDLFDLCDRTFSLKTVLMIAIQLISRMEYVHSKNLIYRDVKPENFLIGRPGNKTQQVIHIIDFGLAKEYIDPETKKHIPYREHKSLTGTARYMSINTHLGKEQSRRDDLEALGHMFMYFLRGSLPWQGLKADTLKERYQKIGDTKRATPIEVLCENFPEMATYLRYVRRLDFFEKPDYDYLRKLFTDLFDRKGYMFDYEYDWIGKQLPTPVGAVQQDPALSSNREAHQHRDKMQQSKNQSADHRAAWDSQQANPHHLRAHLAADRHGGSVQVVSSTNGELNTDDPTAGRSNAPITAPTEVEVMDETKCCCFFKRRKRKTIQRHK
The target in data set [5] is T1, Dual specificity mitogen-activated protein kinase kinase 7 (Homo sapiens) (UniProt O14733).
T1 sequence (whole entry): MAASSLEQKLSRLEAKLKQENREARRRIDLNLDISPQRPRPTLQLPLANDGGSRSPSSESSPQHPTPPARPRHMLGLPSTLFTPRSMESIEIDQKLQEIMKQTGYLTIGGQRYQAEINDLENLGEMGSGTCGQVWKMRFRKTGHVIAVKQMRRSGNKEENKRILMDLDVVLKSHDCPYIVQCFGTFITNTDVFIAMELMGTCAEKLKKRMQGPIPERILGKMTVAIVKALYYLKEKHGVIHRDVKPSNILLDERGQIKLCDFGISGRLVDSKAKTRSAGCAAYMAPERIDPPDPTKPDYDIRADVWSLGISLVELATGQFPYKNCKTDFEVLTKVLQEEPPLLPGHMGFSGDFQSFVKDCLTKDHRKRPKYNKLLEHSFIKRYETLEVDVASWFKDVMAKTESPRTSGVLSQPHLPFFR
Briefly: Inhibition of full length human GST-HIS tagged MKK7 expressed in Sf9 cells assessed as residual activity at 1 uM relative to control. An outline of the steps: as §1

Data set [6] deals with T2, Serine/threonine-protein kinase TAO2 (Homo sapiens) (UniProt Q9UL54).
T2 sequence (whole entry): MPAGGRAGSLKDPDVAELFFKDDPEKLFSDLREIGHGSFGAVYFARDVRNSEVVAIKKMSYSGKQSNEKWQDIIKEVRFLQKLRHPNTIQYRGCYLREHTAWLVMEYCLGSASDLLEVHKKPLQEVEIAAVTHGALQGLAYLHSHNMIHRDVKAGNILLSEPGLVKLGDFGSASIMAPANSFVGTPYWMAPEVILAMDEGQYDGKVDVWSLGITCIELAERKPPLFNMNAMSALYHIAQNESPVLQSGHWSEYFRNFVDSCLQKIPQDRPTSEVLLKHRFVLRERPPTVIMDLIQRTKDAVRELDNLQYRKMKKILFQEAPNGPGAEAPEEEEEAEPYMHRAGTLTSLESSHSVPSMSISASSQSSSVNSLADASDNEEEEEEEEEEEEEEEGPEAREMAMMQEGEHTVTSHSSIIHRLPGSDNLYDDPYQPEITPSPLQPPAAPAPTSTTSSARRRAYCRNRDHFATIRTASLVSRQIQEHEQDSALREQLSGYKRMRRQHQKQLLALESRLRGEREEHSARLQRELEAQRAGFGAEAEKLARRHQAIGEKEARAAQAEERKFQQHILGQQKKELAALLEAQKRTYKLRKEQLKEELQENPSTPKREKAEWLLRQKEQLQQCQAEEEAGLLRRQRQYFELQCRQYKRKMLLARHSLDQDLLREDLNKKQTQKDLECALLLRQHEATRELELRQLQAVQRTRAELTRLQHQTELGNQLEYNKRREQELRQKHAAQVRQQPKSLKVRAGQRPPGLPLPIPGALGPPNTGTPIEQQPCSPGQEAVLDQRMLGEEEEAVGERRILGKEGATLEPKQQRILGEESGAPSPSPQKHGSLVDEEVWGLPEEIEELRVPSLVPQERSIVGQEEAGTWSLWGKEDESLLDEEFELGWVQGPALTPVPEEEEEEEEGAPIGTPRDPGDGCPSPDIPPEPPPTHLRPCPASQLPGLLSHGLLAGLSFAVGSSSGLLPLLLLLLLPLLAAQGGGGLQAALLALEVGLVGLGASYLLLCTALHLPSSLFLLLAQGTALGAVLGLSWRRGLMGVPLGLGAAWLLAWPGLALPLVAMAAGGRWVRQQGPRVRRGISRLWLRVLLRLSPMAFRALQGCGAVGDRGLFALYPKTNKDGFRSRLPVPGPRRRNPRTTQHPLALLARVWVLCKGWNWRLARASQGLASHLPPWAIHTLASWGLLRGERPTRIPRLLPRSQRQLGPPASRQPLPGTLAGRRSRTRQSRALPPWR
Briefly: Inhibition of TAOK2 (unknown origin) assessed as residual activity at 1 uM relative to control. An outline of the steps:
as §1

For data set [7], the target named is Serine/threonine-protein kinase 16 (Homo sapiens) (UniProt O75716). Description: Inhibition of full length human GST-tagged TSF1 expressed in Sf9 cells assessed as residual activity at 1 uM relative to control. An outline of the steps:
as §1

For data set [8], the target named is Mitogen-activated protein kinase kinase kinase 20 (Homo sapiens) (UniProt Q9NYL2). Description: Inhibition of ZAK (unknown origin) assessed as residual activity at 1 uM relative to control. The method in brief:
as §1

Data set [9] is described as follows: Drug metabolism in human liver microsomes at 100 uM preincubated with NADPH regenerating system for 5 mins followed by addition of liver microsomes measured after 190 mins by LC-MS analysis. It counts as ADME, microsome. The conditions noted are these: read-out: Drug metabolism. On the technique in general: Microsomes from liver hold many membrane-bound enzymes, among them those of drug oxidation.

Data set [10] deals with Mitogen-activated protein kinase 10 (Homo sapiens), P53779 [C154A]. Briefly: Covalent binding affinity to JNK3 C154A mutant (unknown origin) at 5 molar excess after 1 hr by LC-muESI-QTOF mass spectrometry. The method in brief: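 Intact-protein mass spectrometry with a JNK3 mutant carrying Cys-154→Ala. Inhibitor is incubated with the protein. Unbound and reversibly bound ligand are removed by chromatography and by a high declustering potential before ionization. The protein is then analysed by LC-µESI-QTOF to look for a mass shift from a covalent adduct.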
Chain of Mitogen-activated protein kinase 10 (Homo sapiens), P53779 [C154A] (P53779 whole entry C154A): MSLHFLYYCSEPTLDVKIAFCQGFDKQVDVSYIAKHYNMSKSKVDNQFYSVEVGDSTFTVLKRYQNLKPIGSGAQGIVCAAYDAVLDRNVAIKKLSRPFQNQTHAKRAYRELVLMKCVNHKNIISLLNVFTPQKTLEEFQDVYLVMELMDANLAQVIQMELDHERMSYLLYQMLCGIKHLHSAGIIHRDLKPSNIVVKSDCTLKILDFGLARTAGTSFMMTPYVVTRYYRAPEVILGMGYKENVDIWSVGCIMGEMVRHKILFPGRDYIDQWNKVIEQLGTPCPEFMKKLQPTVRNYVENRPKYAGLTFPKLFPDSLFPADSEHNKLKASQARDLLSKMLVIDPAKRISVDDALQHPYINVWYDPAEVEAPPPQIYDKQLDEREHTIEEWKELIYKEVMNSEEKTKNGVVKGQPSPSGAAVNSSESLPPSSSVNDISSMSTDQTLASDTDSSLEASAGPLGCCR

Chain of Casein kinase I isoform gamma-2 (Homo sapiens) (P78368 whole entry, looked up, canonical isoform): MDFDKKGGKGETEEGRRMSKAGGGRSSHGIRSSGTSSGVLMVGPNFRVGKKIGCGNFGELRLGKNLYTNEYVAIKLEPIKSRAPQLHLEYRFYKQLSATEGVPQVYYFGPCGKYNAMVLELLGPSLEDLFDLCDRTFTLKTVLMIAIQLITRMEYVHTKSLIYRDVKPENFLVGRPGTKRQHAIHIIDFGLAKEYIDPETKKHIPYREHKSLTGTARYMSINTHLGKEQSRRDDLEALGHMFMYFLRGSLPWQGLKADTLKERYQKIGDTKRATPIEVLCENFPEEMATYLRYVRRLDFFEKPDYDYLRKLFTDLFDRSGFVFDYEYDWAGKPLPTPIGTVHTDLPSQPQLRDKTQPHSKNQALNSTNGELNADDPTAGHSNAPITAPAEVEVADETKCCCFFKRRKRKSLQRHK
Chain of Mitogen-activated protein kinase 14 (Q16539 whole entry): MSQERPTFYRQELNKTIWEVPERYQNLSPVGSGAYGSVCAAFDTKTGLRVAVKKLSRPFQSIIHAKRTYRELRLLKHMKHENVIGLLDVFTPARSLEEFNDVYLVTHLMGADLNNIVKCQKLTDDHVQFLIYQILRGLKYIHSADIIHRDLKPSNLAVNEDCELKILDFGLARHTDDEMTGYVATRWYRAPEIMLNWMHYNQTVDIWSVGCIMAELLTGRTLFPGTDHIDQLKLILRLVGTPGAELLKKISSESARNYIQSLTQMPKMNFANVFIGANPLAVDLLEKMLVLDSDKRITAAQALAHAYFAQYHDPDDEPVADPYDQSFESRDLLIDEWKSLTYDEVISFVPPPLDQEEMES
Chain of Mitogen-activated protein kinase 10 (P53779 whole entry, the tested form may be a part): as the sequence (P53779 whole entry C154A) above, with A154C counted along it
Chain of Mitogen-activated protein kinase kinase kinase 20 (Homo sapiens) (Q9NYL2 2-800 limits assumed): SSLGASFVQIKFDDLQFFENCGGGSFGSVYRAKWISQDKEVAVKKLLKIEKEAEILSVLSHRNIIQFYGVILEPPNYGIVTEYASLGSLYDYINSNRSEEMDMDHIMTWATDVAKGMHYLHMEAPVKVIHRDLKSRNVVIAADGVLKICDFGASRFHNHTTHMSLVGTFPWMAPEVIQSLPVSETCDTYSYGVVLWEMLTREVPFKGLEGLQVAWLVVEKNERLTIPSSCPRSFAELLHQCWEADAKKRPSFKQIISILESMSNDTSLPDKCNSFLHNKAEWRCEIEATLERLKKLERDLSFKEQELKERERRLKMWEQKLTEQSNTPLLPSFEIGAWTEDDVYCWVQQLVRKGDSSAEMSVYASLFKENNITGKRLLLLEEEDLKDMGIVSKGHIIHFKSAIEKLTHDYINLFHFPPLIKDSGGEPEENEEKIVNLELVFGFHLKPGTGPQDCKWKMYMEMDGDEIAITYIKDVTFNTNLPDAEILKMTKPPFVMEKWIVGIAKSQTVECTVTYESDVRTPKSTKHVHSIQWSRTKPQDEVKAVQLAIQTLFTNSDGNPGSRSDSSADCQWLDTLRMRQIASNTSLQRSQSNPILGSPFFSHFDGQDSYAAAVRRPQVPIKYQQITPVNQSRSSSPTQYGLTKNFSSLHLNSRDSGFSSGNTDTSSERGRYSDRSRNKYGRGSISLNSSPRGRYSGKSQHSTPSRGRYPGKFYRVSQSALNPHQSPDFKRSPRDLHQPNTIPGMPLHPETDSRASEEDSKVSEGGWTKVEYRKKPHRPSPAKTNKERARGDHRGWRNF
Chain of Serine/threonine-protein kinase 16 (Homo sapiens) (O75716 whole entry): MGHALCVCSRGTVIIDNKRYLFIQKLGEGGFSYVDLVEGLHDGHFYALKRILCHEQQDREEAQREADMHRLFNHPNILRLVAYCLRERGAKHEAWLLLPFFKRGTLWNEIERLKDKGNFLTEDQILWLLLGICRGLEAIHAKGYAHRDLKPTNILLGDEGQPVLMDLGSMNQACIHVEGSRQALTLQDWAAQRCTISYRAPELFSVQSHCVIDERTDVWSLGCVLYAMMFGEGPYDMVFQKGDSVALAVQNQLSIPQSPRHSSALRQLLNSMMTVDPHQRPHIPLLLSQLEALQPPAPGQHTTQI

In the case of `C=CC(=O)Nc1cccc(C(=O)Nc2ccc(Nc3cc(-c4[nH]c(SC)nc4C)ccn3)cc2)c1`, the half-maximal inhibitory concentration (IC50) (usually the concentration at which inhibition is half-maximal) in [1] amounted to 2 nM; in [2] it was 1950 nM. The Activity in data set [3], in data set [4], in data set [5], in data set [6], in [7] and in data set [8] was 10 to 29% in each case. Moreover, in data set [9], the metabolised at 190 min, 100 µM was determined as 31%. Besides, the result in data set [10] was inactive.
